ChEMBL document CHEMBL4411261, “Down-Regulation of the Androgen Receptor by G-Quadruplex Ligands Sensitizes Castration-Resistant Prostate Cancer Cells to Enzalutamide” (J Med Chem, 2018)
Activity calls are given as the source filed them. The calls are words filed in the database; no cut-off is given here.

Legend:
PC-3 = test: Synergistic cytotoxicity against human PC3 cells assessed as ED50 for Enzalutamide at 0.001 to 0.1 uM after 72 hrs by MTS assay; conditions: PC-3, 72 h
Quadruplex DNA [1] = test: Stabilization of AR G-quadruplex oligonucleotide in human 22Rv1 cells assessed as up-regulation of BAX mRNA expression at IC50 after 48 hrs by RT-PCR analysis; type: cell-based
Outline: (§1)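 Transcripts quantified by TaqMan real-time PCR with RNaseP as normalizer; relative quantity versus untreated cells by the 2−ΔΔCt method. Panel genes measured with a 92-gene cancer-mechanism TaqMan array.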

Quadruplex DNA [2] = test: Stabilization of AR G-quadruplex oligonucleotide in human 22Rv1 cells assessed as regulation of ERBB2 mRNA expression at IC50 after 48 hrs by RT-PCR analysis; type: cell-based
Outline: as §1

Quadruplex DNA [3] = test: Stabilization of AR G-quadruplex oligonucleotide in human LNCAP cells assessed as down-regulation of KLK3 mRNA expression at IC50 after 48 hrs by RT-PCR analysis; type: cell-based
Outline: as §1

CWR22R = test: Synergistic cytotoxicity against human 22Rv1 cells expressing full length androgen receptor H875Y point mutant assessed as reduction in cell viability at 0.001 to 0.1 uM after 72 hrs in presence of Enzalutamide by MTS assay based CI-Fa plot analysis; type: functional
Outline: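 Cells in RPMI-1640 with 10% fetal calf serum were exposed to ligand (0.001−0.1 μM) plus enzalutamide (0.5−50 μM) at a fixed ratio, five concentrations, for 72 h at 37 °C, 5% CO2. Viability read by MTS absorbance at 490 nm after 4 h. Combination index computed at ED50 and ED75 by the Chou–Talalay method.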

Quadruplex DNA [4] = test: Stabilization of AR G-quadruplex oligonucleotide in human DU145 cells assessed as up-regulation of WNT1 mRNA expression at IC50 after 48 hrs by RT-PCR analysis; type: cell-based
Outline: as §1

Quadruplex DNA [5] = test: Stabilization of 5'-FAM/3'-TAMRA labelled AR3 G-quadruplex oligonucleotide (unknown origin) assessed as change in melting temperature t1/2 at 1 uM after 16 hrs in presence of 100 mM K+ by FRET assay; type: nucleic-acid assay
Outline: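 FRET melting: FAM/TAMRA dual-labelled oligos (0.25 μM) folded in 10 mM lithium cacodylate pH 7.4 with 100 mM KCl (95 °C 5 min, cooled 4 h); ligand added at 1 μM final, 16 h room temperature. FAM emission followed 30−95 °C at 1 °C/min; curves normalized 0 to 1, T1/2 at 0.5 fraction.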

Quadruplex DNA [6] = test: Stabilization of AR G-quadruplex oligonucleotide in human 22Rv1 cells assessed as reduction in AR-Vs protein level by immunoblotting assay; type: cell-based
Quadruplex DNA [7] = test: Stabilization of AR G-quadruplex oligonucleotide in human LNCAP cells assessed as reduction in AR-FL protein level by immunoblotting assay; type: cell-based
Outline: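 Lysate proteins immunoblotted. Vinculin or β-actin used as loading control, peroxidase-linked secondary antibodies, ECL chemiluminescent detection, autoradiography, densitometric scan. Untreated cells received DMSO.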

Quadruplex DNA [8] = test: Stabilization of AR G-quadruplex oligonucleotide in human 22Rv1 cells assessed as down-regulation of BCL2 mRNA expression at IC50 after 48 hrs by RT-PCR analysis; type: cell-based
Outline: as §1

LNCaP = test: Cytotoxicity against human LNCAP cells expressing androgen receptor T877A point mutant assessed as reduction in cell viability after 48 hrs by MTS assay; type: functional, cell-based
Outline: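 Cells kept in RPMI-1640 with 10% fetal calf serum, 37 °C, 5% CO2. Seeded, after 24 h treated with 0.0001, 0.001, 0.01, 0.1, 1 and 10 μM compound (DMSO stocks freshly diluted in medium) for 48 h. MTS added 4 h, absorbance 490 nm; IC50 from curves of % viability inhibition versus DMSO-treated cells against log concentration.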

[9] = Stabilization of AGTGAGAGTGAGAGAGAGAGTGAGAGTGAGAGTGA ssDNA (unknown origin) assessed as effect on conformational change at 16 uM after 16 hrs in presence of 100 mM K+ by CD spectra analysis
Outline: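 CD: oligos at 4 μM final in 10 mM lithium cacodylate pH 7.4, 100 mM KCl, annealed 95 °C 5 min then 4 h room temperature; duplex from equimolar strands. Ligand 16 μM final, 16 h room temperature. Spectra 230−320 nm, 5 mm cell, two scans averaged at 20 °C, buffer-subtracted; melting from spectra 20−90 °C in 5 °C steps.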

[10] = Drug uptake in human PNT1A cells at 160 nM after 24 hrs by DAPI staining-based fluorescence microscopic analysis; type: ADME, cell-based; conditions: 0.16 µM
Quadruplex DNA [11] = test: Stabilization of AR1 G-quadruplex oligonucleotide (unknown origin) assessed as melting temperature at 16 uM after 16 hrs in presence of 100 mM K+ by CD spectra analysis (reference value: 74.9 +/- 0.3 degreeC); type: nucleic-acid assay
Quadruplex DNA [12] = test: Stabilization of AR G-quadruplex oligonucleotide in human 22Rv1 cells assessed as reduction in AR mRNA expression at IC50 after 6 to 72 hrs by RT-PCR analysis; type: cell-based; conditions: TDE = time-dependent effect
Outline: as §1

Quadruplex DNA [13] = test: Binding affinity to 5'-Biotinylated-AR1 G-quadruplex oligonucleotide (unknown origin) by SPR analysis; type: nucleic-acid assay
Outline: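 SPR on streptavidin chip; 5′-biotinylated oligo folded by heating 95 °C 5 min in 10 mM lithium cacodylate, 150 mM KCl, then immobilized at 30 nM to about 600 RU; empty reference cell. Compound 0.7−400 nM in HEPES-KCl (pH 7.4, 0.15 M KCl, 3 mM EDTA) at 40 °C, 40 μL/min, 260 s contact, 600 s dissociation; glycine pH 2.0 regeneration; steady-state affinity fit; at least two independent runs.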

Quadruplex DNA [14] = test: Stabilization of AR G-quadruplex oligonucleotide in human 22Rv1 cells assessed as reduction in AR-VS protein level at IC50 after 48 hrs by Western immunoblot assay; type: cell-based
Quadruplex DNA [15] = test: Stabilization of AR G-quadruplex oligonucleotide in human PC3 cells assessed as down-regulation of MAX mRNA expression at IC50 after 48 hrs by RT-PCR analysis; type: cell-based
Outline: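 PC-3 cells (RPMI-1640, 10% fetal calf serum) exposed at an equitoxic concentration. Expression of 92 cancer-mechanism genes measured on TaqMan Arrays. Change versus untreated cells computed by 2−ΔΔCt, with RNaseP as normalizer.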

Quadruplex DNA [16] = test: Stabilization of AR G-quadruplex oligonucleotide in human 22Rv1 cells assessed as down-regulation of ITGB3 mRNA expression at IC50 after 48 hrs by RT-PCR analysis; type: cell-based
Outline: as §1

Quadruplex DNA [17] = test: Stabilization of AR3 G-quadruplex oligonucleotide (unknown origin) assessed as melting temperature at 16 uM after 16 hrs in presence of 100 mM K+ by CD spectra analysis (reference value: 78.8 +/- 1.7 degreeC); type: nucleic-acid assay
[18] = Drug uptake in human 22Rv1 cells expressing full length androgen receptor H875Y point mutant at 160 nM after 24 hrs by DAPI staining-based fluorescence microscopic analysis; type: ADME, cell-based; conditions: cwr22r, 0.16 µM

## CN(C)CCCn1c(=O)c2ccc3c(=O)n(CCCN(C)C)c(=O)c4c5[nH]c6ccccc6[nH]c5c(c1=O)c2c34.Cl.Cl
PC-3
  EC50: 2180 nM
Quadruplex DNA [1]
  Activity: Active
Quadruplex DNA [2]
  Activity: Active
Quadruplex DNA [3]
  Activity: Active
CWR22R
  CI: <0.5
Quadruplex DNA [4]
  Activity: Active
Quadruplex DNA [5]
  ΔTm: 31 °C
Quadruplex DNA [6]
  Activity: Active
Quadruplex DNA [7]
  Activity: Active
Quadruplex DNA [8]
  Activity: Active
LNCaP
  IC50: 140 nM
[9]
  Activity: inactive
[10]
  Drug uptake: Active
Quadruplex DNA [11]
  Tm: > 90 °C
Quadruplex DNA [12]
  Activity: Tde
Quadruplex DNA [13]
  Kd: 17.9 nM
Quadruplex DNA [14]
  Activity: Active
Quadruplex DNA [15]
  Activity: Active
Quadruplex DNA [16]
  Activity: Active
Quadruplex DNA [17]
  Tm: > 90 °C
[18]
  Drug uptake: Active
